# Source: the EternaBench riboswitch data
# System: MS2 coat protein
# Experiment: apparent Kd, MS2 coat protein; higher = weaker binding; RNA-MaP array
# In short: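 Designed RNAs were produced on an Illumina sequencing chip by transcription of sequenced DNA templates. Binding to fluorescently labeled MS2 coat protein (1.5 nM to 3 μM) was measured at room temperature with or without input ligand. The apparent Kd is the median of per-cluster binding-curve fits. Designs were excluded when measured on fewer than 10 clusters.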
# [1] = designed as: ON switch for flavin mononucleotide, no ligand
# [2] = ligand present: flavin mononucleotide, designed as: ON switch for flavin mononucleotide
# [3] = designed as: OFF switch for flavin mononucleotide, no ligand
# [4] = ligand present: flavin mononucleotide, designed as: OFF switch for flavin mononucleotide
Sequence,apparent Kd [1] [nM],apparent Kd [2] [nM],apparent Kd [3] [nM],apparent Kd [4] [nM],also measured
AAAACUUAUCAGAAGGAACGCACUCAACCGUUGUUAGGAUAUGAUCACCUAACAUGAGGAUCACCCAUGUUCACAGUAGGAGAC,130,89.5,,,
AAAAGCAGGGUCAGGAUAUAGGGUUCACUGUUGGCCUAGAAGGGACAUGAGGAUCACCCAUGUAUAGUAGUGGG,,,347,262,
AAAAGUACAGGAUAUACAUGAGGAUCACCCAUGUCAGAAUAUAAUGAUAAGAAACUGAGUAGAAGGGUAACGAG,,,28.6,20.3,
AAACCCAAAGUUAGGAUAUGCAUUGCCGGCCCUGUGCAGAAGGAACAUGAGGAUCACCCAUGUACUGGUGUUCG,,,42.7,103,
AAAGAACAUGAGGAUCACCCAUGUCAGGAUAUACAAAGACGUAGCAAAGCGGACUCAAGAAGAAGGGACAAGGA,,,12.8,10.1,
AACAUGAGGAUCACCCAUGUCACAUACAAGUGGAGUUCUAUGAGAAGGGCGAAACGAAUGAGCACGCAGGAUAUCAGCGAUAAA,13.5,11.3,,,
AACAUGUGAGGAUAUAGUCAAAAUAGCACAAGUAACAUAAACUAGAAGGCACAUGAGGAUCACCCAUGUGAAUA,,,7.9,10.6,
AACCAUCUCGGCGAUACCAGUGCCUACGAGUACAUGAGGAUCACCCAUGUAGGUGACCGACACCCUUGGCAGCGCGAUUGAGUCA,,,,,"apparent Kd (designed as: ON switch for theophylline, no ligand): 140 nM; apparent Kd (ligand present: theophylline, designed as: ON switch for theophylline): 70.6 nM"
AACCGGCAAGGAUAUACAUGAGGAUCACCCAUGUACGACGCGCUGGCUACGUUUUUAUGUAGAAGGUGCCGACC,,,6.19,6.26,
AACUCCACCGCAGGAUAUCCGGUCUCUCUGUAGACGACAUGAGGAUCACCCAUGUAUCCGGGAAUGGAGAAGGGCGGUGCUCCU,,,16.4,13,
AAGAACCAGAUAGGAUAUCCGUUUAAAUCACAAGGAGAAGGAUCAAAUACAAAACAUGAGGAUCACCCAUGUGGAAGAUAGCUA,33.2,18.7,,,
AAGAGUGUGAGAGGAUAUGCUUACCCAUAUCACAUGAGGAUCACCCAUGUCGGCGAUUGUAUUAUGCAGAAGGCUCAAGGACUC,18.3,9.8,,,
AAGGAAUAUGAGGAUAUUGAUGCGAAACCUACUCAAGAAGGCAUAACAUGAGGAUCACCCAUGUGACCCUUAUA,,,19.4,34.4,
AAGUGACAUGAGGAUCACCCAUGUGAGGAUAUGGCUGAACAGAAAUAUGGGAAAAGAGCCAGAAGGCACGCCGG,,,62.3,112,
AAUACACUUGAGAAGGCCCAAACAUGAGGAUCACCCAUGUGACAUGUAAUCGCCGCGAAUGGAAGGGAGGAUAUCAGAAUCCAC,16.2,17.5,,,
AAUGAUGCGAUCUACAGUCGAGGAUUCGAUACCAGCAACGGGCGUUGCCCUUGGCAGCGAGCUACAUGAGGAUCACCCAUGUUAC,,,,,"apparent Kd (designed as: OFF switch for theophylline, no ligand): 19.9 nM; apparent Kd (ligand present: theophylline, designed as: OFF switch for theophylline): 34.7 nM"
ACACAGUCAGGAUAUACACAAAAUCUCAGUCUAGUAAGUAAACAUGAGGAUCACCCAUGUAGAAGGGACUUUAA,,,6.95,7.79,
ACACAUAAUCUCGGACAUGAGGAUCACCCAUGUGUCACAAUCAGAAGGCACACUUGACAAGGGAGUGAGGAUAUGAAUACAUUA,,,124,32.7,
ACAGGACUAGUAGGAUAUGCGCCGGUAGUACCCGCAGAAGGACUUUCACGGGUUAUUGUCACAUGAGGAUCACCCAUGUGAGGG,,,13.2,13,
ACAUGAGGAUCACCCAUGUUAAAAGAAGAUAGCAUAUUGGGUAGAAGGUCACAUUUCCAUUAAGUGAAGGAUAUACCAUGAUUC,12.6,7.04,,,
ACAUGAUGCUAGAAGGGCACACAUGAGGAUCACCCAUGUCGAACGAUUCUUCGGGACUAUCGCAUGCAGGAUAUAGCUAAAUCG,13.2,8.24,,,
ACCUAAUAAGGAUAUACGAAAGAGCCACCUGUAAACAACCGACAUGAGGAUCACCCAUGUAGAAGGUAUUAGGU,,,4.32,9.47,
ACCUACGUAGGAUAUACGCAUCGUGGACCGCAUGCCCGUGCACAUGAGGAUCACCCAUGUAGAAGGACGUACGC,,,17.1,22.6,
ACCUGGUGUAAGAAGGAGCAGAUAUAACGGUCGCUAGGAUAUUACCCUUCAAAAUGGGAUCUCACAUGAGGAUCACCCAUGUUA,,,143,218,
ACUAUACAUGAGGAUCACCCAUGUGGUCACAUAUGAGGAUAUAUGCGGCUGUCCCGGUCAAUAGAAGGCAUAUUUA,52,53.5,,,
AGAAAGAAUCAGAAGGCAGAGAUGUCUAUCUACUGAGGAUAUGAAUGACAUGAGGAUCACCCAUGUUGUCAGGCCAGGCCCAAC,7.78,9.75,,,
